Data reported in ChEMBL document CHEMBL4673261, “Saturated Hydroxy Fatty Acids Exhibit a Cell Growth Inhibitory Activity and Suppress the Cytokine-Induced β-Cell Apoptosis” (J Med Chem, 2020).
The source made the active and inactive calls. The calls are words filed in the database; no cut-off is given here.

Tests used:
[1] = Toxicity in […] assessed as induction of apoptotic cell death at 1 to 10 uM measured after 1 hr by TUNEL assay; assay type: cell-based; conditions: ins1, 10 µM; dose 1-10 µM
Summary of the method: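 INS-1 cells (RPMI, 10% FCS, 10 mM HEPES, 1 mM pyruvate, 37 °C, 5% CO2) were grown to ~70% confluency. They were pretreated 1 h with 1 or 10 μM (final DMSO 0.10%), then given vehicle or IL-1β 20 ng/mL + IFNγ 200 ng/mL for 16 h. Cells were cytospun, PFA-fixed, permeabilised, TUNEL-stained and DAPI-counterstained. Result was % TUNEL-positive nuclei from ≥3 fields per slide, 3–5 independent experiments, mean ± SEM.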

[2] = (§1) Protection against IL1beta/IFNgamma-induced cell death in […] cells assessed as reduction in cell death at 10 uM preincubated for 1 hr followed by IL1beta/IFNgamma addition and measured after 16 hrs by TUNEL assay relative to control; assay type: functional; design: scale not given: the % may be the effect or the level left; conditions: time 17 hrs
Summary of the method: (§2)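 INS-1 insulinoma cells grown in RPMI (10% fetal calf serum, 2 mM glutamine, 10 mM HEPES, 1 mM pyruvate) at 37 °C, 5% CO2 to ~70% confluency. Pretreated 1 h with the hydroxy fatty acid in DMSO (final 0.10%), then IL-1β 20 ng/mL + IFNγ 200 ng/mL for 16 h. Cells were cytospun, PFA-fixed and permeabilised, then TUNEL/DAPI stained. Apoptotic cells counted as % of total, ≥3 fields per slide, 3–5 independent experiments.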

[3] = test system: A549; experiment: Cell cycle arrest in human A549 cells assessed as reduction in histone H3 phosphorylation at 50 uM measured after 72 hrs by DAPI and immunostaining based assay; assay type: functional
Summary of the method: (§3)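 A549 cells (DMEM, 4.5 g/L glucose, 10% heat-inactivated FBS) were grown on poly-L-lysine-coated coverslips and exposed to 50 μM or DMSO vehicle for 72 h. They were fixed in 4% PFA and blocked with 5% FBS/0.1% Triton X-100. Staining was rabbit anti-phospho-histone H3 or anti-cleaved caspase-3 overnight at 4 °C, then Alexa488 secondary and DAPI. Read-out was % positive nuclei over DAPI, n = 8 fields.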

[4] = test system: A549; experiment: Induction of apoptosis in human A549 cells assessed as increase in activated caspase-3 at 50 uM measured after 72 hrs by DAPI and immunostaining based assay; assay type: functional, cell-based; summary of the method: as §3
[5] = (§4) Protection against IL1beta/IFNgamma-induced cell death in […] cells assessed as reduction in cell death at 1 uM preincubated for 1 hr followed by IL1beta/IFNgamma addition and measured after 16 hrs by TUNEL assay relative to control; assay type: functional; design: scale not given: the % may be the effect or the level left; conditions: time 17 hrs; summary of the method: as §2
[6] = test system: Caco-2; experiment: Antiproliferative activity against human Caco2 cells assessed as reduction in cell growth at 10 to 100 uM after 72 hrs by MTT assay; assay type: functional, cell-based; conditions: dose 10-100 µM
Summary of the method: (§5)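 Cells were switched after 24 h to medium containing compound, diluted from a 10 mM DMSO stock to a final 0.5% DMSO, with vehicle controls. Exposure was 72 h, then MTT (0.25 mg/mL final) for 3 h. Formazan was dissolved in DMSO and read at 570 nm minus 690 nm background. Triplicate wells were normalised to DMSO as 100%. IC50 came from dose-response curves over at least six experiments.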

[7] = test system: SF-268; experiment: Antiproliferative activity against human SF-268 cells assessed as reduction in cell growth at 10 to 100 uM after 72 hrs by MTT assay; assay type: functional, cell-based; conditions: dose 10-100 µM; summary of the method: as §5
[8] = test system: A549; experiment: Antiproliferative activity against human A549 cells assessed as reduction in cell growth at 10 to 100 uM after 72 hrs by MTT assay; assay type: functional, cell-based; conditions: dose 10-100 µM; summary of the method: as §5
[9] = test system: Caco-2; experiment: Antiproliferative activity against human Caco2 cells assessed as reduction in cell growth after 72 hrs by MTT assay; assay type: functional, cell-based; conditions: Caco-2, 72 h; summary of the method: as §5
[10] = test system: A549; experiment: Antiproliferative activity against human A549 cells assessed as reduction in cell growth after 72 hrs by MTT assay; assay type: functional, cell-based; conditions: A549, 72 h; summary of the method: as §5
[11] = test system: U-87 MG; experiment: Antiproliferative activity against human U-87 MG cells assessed as reduction in cell growth after 72 hrs by MTT assay; assay type: functional, cell-based; conditions: U-87MG ATCC; summary of the method: as §5
[12] = test system: INS1; experiment: as §1; assay type: functional; conditions: Rattus norvegicus, time 17.0 hrs; summary of the method: as §2
[13] = test system: SF-268; experiment: Antiproliferative activity against human SF-268 cells assessed as reduction in cell growth after 72 hrs by MTT assay; assay type: functional, cell-based; conditions: SF-268, 72 h; summary of the method: as §5
[14] = biological target: Signal transducer and activator of transcription 3 (Homo sapiens) (UniProt P40763); experiment: Down regulation of STAT3 phosphorylation in human A549 cells at 50 uM by Western blot analysis; assay type: cell-based
Summary of the method: (§6)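 Treated and untreated A549 cells were lysed in RIPA and spun at 17,000g for 15 min at 4 °C. 35 μg protein was run on SDS-PAGE and transferred to nitrocellulose, then blocked with 5% BSA in TBS-0.1% Tween 20. Probes were anti-phospho-STAT3 (1:1000), anti-STAT3 (1:1000) and anti-β-actin (1:20,000) overnight at 4 °C, then secondary for 1.30 h. Relative protein expression was quantified.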

[15] = test system: INS1; experiment: as §4; assay type: functional; conditions: Rattus norvegicus, time 17.0 hrs; summary of the method: as §2
[16] = test system: A549; experiment: Reduction in STAT3 mRNA level in human A549 cells at 50 uM by RT-qPCR analysis; assay type: functional, cell-based
Summary of the method: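 STAT3 mRNA in DMSO- versus compound-treated A549 cells was measured by quantitative real-time RT-PCR, normalised to β-actin mRNA.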

[17] = test system: A549; experiment: Reduction in total STAT3 expression in human A549 cells at 50 uM by Western blot analysis; assay type: functional, cell-based; summary of the method: as §6

Signal transducer and activator of transcription 3 (Homo sapiens), sequence (P40763 whole entry): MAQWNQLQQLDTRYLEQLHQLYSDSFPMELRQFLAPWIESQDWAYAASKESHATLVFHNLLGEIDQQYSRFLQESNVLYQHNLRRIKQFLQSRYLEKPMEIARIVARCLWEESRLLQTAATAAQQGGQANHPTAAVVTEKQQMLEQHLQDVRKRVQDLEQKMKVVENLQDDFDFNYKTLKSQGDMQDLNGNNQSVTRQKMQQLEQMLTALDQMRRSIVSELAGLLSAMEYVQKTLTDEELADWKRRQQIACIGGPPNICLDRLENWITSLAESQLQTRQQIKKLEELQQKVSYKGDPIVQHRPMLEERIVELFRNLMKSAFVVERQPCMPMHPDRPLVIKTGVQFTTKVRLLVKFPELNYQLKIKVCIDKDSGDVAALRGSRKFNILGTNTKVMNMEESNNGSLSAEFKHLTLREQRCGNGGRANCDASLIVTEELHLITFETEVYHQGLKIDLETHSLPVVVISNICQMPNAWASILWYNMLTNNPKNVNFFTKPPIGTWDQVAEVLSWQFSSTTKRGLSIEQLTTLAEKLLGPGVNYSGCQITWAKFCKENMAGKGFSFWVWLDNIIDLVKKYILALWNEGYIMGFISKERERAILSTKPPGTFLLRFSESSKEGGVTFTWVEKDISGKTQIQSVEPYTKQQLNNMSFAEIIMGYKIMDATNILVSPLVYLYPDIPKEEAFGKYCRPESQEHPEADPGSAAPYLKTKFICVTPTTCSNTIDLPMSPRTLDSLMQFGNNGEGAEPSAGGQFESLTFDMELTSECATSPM

Row | SMILES | Activity [1] | Activity [6] | Activity [7] | Activity [8] | IC50 [9] | IC50 [10] | Activity [11] | also measured
1 | CCCCCCCCC[C@@H](O)CCCCCCCC(=O)O | Non-Toxic |  |  |  |  |  |  | Activity [2]: 73%; Activity [3]: Active; Activity [4]: inactive; Activity [5]: 40%
2 | CCCCCCCC/C=C\CCCCCCCC(=O)OC(CCCCCCCCC)CCCCCCCC(=O)O (centres undefined) |  | inactive | inactive | inactive |  |  |  | 
3 | CCCCCCCCC[C@@H](O)CCCCCC(=O)O |  |  |  |  | 42 µM | 49 µM | inactive | 
4 | CCCCCCCCCCCCCCCC(=O)OC(CCCCCCCCC)CCCCCCCC(=O)O (centres undefined) |  | inactive | inactive | inactive |  |  |  | 
5 | CCCCCCCCCCCCCCCCCC(=O)O |  | inactive | inactive | inactive |  |  |  | 
6 | CCCCCCCCC[C@H](O)CCCCCCCC(=O)O | Non-Toxic |  |  |  |  |  |  | Activity [2]: 68%; Activity [5]: 40%
7 | CCCCCCCCCCCCCCCC(=O)OC(CCCCCCCCCCC)CCCCCC(=O)O (centres undefined) |  | inactive | inactive | inactive |  |  |  | Activity [12]: inactive
8 | CCCCCCCCCCC[C@@H](O)CCCCCC(=O)O | Non-Toxic |  |  |  | 37 µM | 38 µM | inactive | Activity [2]: 95%; Activity [3]: Active; Activity [4]: inactive; IC50 [13]: 27 µM; Activity [14]: Active; Activity [15]: inactive; Activity [16]: Active; Activity [17]: Active
9 | CCCCCCCCCCC[C@H](O)CCCCCC(=O)O | Non-Toxic |  |  |  | 50 µM | 50 µM | inactive | Activity [12]: inactive; IC50 [13]: 47 µM; Activity [15]: inactive
10 | CCCCCCCCC[C@H](O)CCCCCC(=O)O |  |  |  |  | 50 µM | 55 µM | inactive | 
11 | CCCCCCCCCCCCCCCC(=O)O |  | inactive | inactive | inactive |  |  |  | 
